Source: ChEMBL document CHEMBL4368912, “Discovery and Development of N-[4-(1-Cyclobutylpiperidin-4-yloxy)phenyl]-2-(morpholin-4-yl)acetamide Dihydrochloride (SUVN-G3031): A Novel, Potent, Selective, and Orally Active Histamine H3 Receptor Inverse Agonist with Robust Wake-Promoting Activity” (J Med Chem, 2019)
Activity calls are given as the source filed them. The calls are words filed in the database; no cut-off is given here.

Legend:
[1] = Mutagenicity in Escherichia coli WP2 in presence of metabolic activation by Ames test; type: toxicity
Outline: (§1)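 Reverse-mutation test in Salmonella typhimurium TA1537, TA1535, TA98 and TA100 and in E. coli WP2 uvrA, run with and without metabolic activation.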

[2] = Apparent permeability across basolateral to apical side in human Caco2 cells at 10 uM; type: ADME, cell-based; conditions: Caco-2
Outline: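 Caco-2 monolayers; bidirectional permeability measured at 10 µM, with and without the P-gp inhibitor verapamil.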

[3] = system: Bone marrow cell; test: Clastogenic activity in micronucleus of mouse bone marrow cells; type: toxicity, cell-based
[4] = Tmax in Beagle dog at 3 mg/kg, po or 1 mg/kg, iv by LC-MS/MS analysis; type: ADME, organism-based, Canis lupus familiaris; conditions: in vivo
[5] = Ratio of drug uptake in Wistar rat brain to plasma at 3 mg/kg, po by LC-MS/MS analysis; type: ADME, organism-based; conditions: brain and plasma, read-out: BPR
Outline: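 Fasted male Wistar rats were dosed orally with water for injection as the vehicle. Total brain and plasma concentrations were measured at 1 h after dosing and expressed as a ratio.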

[6] = system: Rattus norvegicus; test: In vivo receptor occupancy at histamine 3 receptor in Wistar rat frontal cortex at 1 to 3 mg/kg, po after measured after 4 to 6 hrs by LC-MS/MS analysis relative to control; type: functional
[7] = Fraction unbound in human plasma at 1 uM by equilibrium dialysis; type: ADME, cell-free
Outline: (§2)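 Rapid equilibrium dialysis of fresh rat, dog or human plasma at a compound concentration of 1.0 µM. Unbound fraction reported as a percentage.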

[8] = biological target: Cytochrome P450 2C19 (Homo sapiens, UniProt P33261); test: Inhibition of CYP2C19 (unknown origin); type: ADME
[9] = AUC (0 to 24 hrs) in Wistar rat at 3 mg/kg, po by LC-MS/MS analysis; type: ADME, organism-based; parameters: dose 3 mg/kg, time < 24 hr, route oral; conditions: in vivo
Outline: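 Fasted male Wistar rats; compound in water for injection, given i.v. (2 mL/kg) or p.o. (10 mL/kg). Plasma exposure measured as AUC0-24hr.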

[10] = system: PBL; test: Clastogenic activity in human peripheral blood lymphocytes by chromosomal aberration test; type: toxicity, cell-based
[11] = Volume of distribution at steady state in Wistar rat at 3 mg/kg, po or 1 mg/kg, iv by LC-MS/MS analysis; type: ADME, organism-based; conditions: Wistar, in vivo, read-out: Vdss
Outline: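 Fasted male Wistar rats were dosed orally and intravenously, with water for injection as the vehicle for both routes, at dosing volumes of 10 mL/kg p.o. and 2 mL/kg i.v.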

[12] = Mutagenicity in Escherichia coli WP2 in absence of metabolic activation by Ames test; type: toxicity; outline: as §1
[13] = Mutagenicity in Salmonella typhimurium TA1537 in presence of metabolic activation by Ames test; type: toxicity; conditions: salmonella enterica subsp. enterica serovar typhimurium
[14] = system: Rattus norvegicus; test: Induction of wake promoting activity in orexin-B-saporin lesioned Wistar rat assessed as decrease in REM sleep time at 10 to 30 mg/kg, po dosed 15 mins before start of dark phase; type: functional, organism-based
Outline: (§3)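 Rats carried epidural frontal-cortex EEG screws, nuchal EMG leads, and bilateral lateral hypothalamic orexin-B-saporin (490 ng/0.8 µl). After at least 3 weeks' recovery, they were dosed 15 min before lights-off in a crossover design with a 1-week washout. Wake, NREM and REM time was totalled over 3 h. DREM was scored as REM after ≥60 s wake. Dunnett's test was used.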

[15] = Metabolic stability in human hepatocytes after 30 mins by LC-MS/MS analysis; type: ADME, cell-based, Hepatocyte; conditions: read-out: Stability
[16] = system: Rattus norvegicus; test: In vivo inverse agonist activity at histamine 3 receptor in rat assessed as inhibition of RAMH-induced dipsogenia at 0.3 to 10 mg/kg, po measured after 3 days; type: functional, organism-based
Outline: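 Male rats were dosed orally with 0.3, 0.5, 0.7, 1, 3 or 10 mg/kg (vehicle 1 mL/kg), then given (R)-α-methylhistamine 2.5 mg/kg s.c. Read-out was water intake (mL), reported as mean ± SEM.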

[17] = Dissociation constant, pKa1 of the compound by potentiometric titration assay; type: physicochemical
[18] = Metabolic stability in rat liver microsomes in presence of NADPH after 30 mins by LC-MS/MS analysis; type: ADME, Microsome; conditions: read-out: Stability
[19] = Mutagenicity in Salmonella typhimurium TA1535 in presence of metabolic activation by Ames test; type: toxicity; conditions: salmonella enterica subsp. enterica serovar typhimurium
[20] = biological target: T1, Cytochrome P450 2C8 (Homo sapiens, UniProt P10632); test: Inhibition of CYP2C8 (unknown origin); type: ADME
T1 sequence (P10632 whole entry): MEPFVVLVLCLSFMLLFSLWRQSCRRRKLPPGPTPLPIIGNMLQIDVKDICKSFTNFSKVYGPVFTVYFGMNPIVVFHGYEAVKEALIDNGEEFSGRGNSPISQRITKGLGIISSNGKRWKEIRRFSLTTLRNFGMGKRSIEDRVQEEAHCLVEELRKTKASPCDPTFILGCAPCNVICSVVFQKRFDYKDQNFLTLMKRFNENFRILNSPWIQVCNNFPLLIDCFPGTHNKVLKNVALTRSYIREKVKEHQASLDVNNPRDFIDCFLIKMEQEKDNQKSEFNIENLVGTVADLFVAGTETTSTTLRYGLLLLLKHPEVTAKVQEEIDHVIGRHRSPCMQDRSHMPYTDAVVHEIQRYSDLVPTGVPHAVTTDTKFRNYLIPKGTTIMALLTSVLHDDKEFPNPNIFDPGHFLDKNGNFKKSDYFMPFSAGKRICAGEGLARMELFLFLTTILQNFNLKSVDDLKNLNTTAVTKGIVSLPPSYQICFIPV

[21] = system: Rattus norvegicus; test: Induction of wake promoting activity in orexin-B-saporin lesioned Wistar rat assessed as decrease in number of direct REM sleep onset episodes at 10 to 30 mg/kg, po dosed 15 mins before start of dark phase; type: functional, organism-based; outline: as §3
[22] = Mutagenicity in Salmonella typhimurium TA1537 in absence of metabolic activation by Ames test; type: toxicity; conditions: salmonella enterica subsp. enterica serovar typhimurium
[23] = Toxicity in dog assessed as effect on body weight at 10 to 25 mg/kg, po; type: organism-based, Canis lupus familiaris; conditions: in vivo
Outline: (§4)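 Male dogs received oral doses of 10, 18 and 25 mg/kg. Body weight, body temperature, blood pressure, heart rate and ECG were monitored.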

[24] = Metabolic stability in dog liver microsomes in presence of NADPH after 30 mins by LC-MS/MS analysis; type: ADME, Canis lupus familiaris, Microsome; conditions: read-out: Stability
[25] = Oral bioavailability in Beagle dog at 3 mg/kg by LC-MS/MS analysis; type: ADME, organism-based, Canis lupus familiaris; conditions: in vivo
[26] = Mutagenicity in Salmonella typhimurium TA100 in presence of metabolic activation by Ames test; type: toxicity; conditions: salmonella enterica subsp. enterica serovar typhimurium; outline: as §1
[27] = Toxicity in dog assessed as effect on body temperature at 10 to 25 mg/kg, po; type: organism-based, Canis lupus familiaris; conditions: in vivo; outline: as §4
[28] = biological target: Cytochrome P450 3A4 (Homo sapiens, UniProt P08684); test: Inhibition of CYP3A4 in human liver microsomes using midazolam as substrate after 2 mins by LC-MS/MS analysis; type: ADME
[29] = Toxicity in dog assessed as effect on blood pressure at 10 to 25 mg/kg, po; type: organism-based, Canis lupus familiaris; conditions: in vivo; outline: as §4
[30] = Fraction unbound in rat plasma at 1 uM by equilibrium dialysis; type: ADME, cell-free; outline: as §2
[31] = Dissociation constant, pKa2 of the compound by potentiometric titration assay; type: physicochemical

Sequence of Cytochrome P450 2C19 (P33261 whole entry): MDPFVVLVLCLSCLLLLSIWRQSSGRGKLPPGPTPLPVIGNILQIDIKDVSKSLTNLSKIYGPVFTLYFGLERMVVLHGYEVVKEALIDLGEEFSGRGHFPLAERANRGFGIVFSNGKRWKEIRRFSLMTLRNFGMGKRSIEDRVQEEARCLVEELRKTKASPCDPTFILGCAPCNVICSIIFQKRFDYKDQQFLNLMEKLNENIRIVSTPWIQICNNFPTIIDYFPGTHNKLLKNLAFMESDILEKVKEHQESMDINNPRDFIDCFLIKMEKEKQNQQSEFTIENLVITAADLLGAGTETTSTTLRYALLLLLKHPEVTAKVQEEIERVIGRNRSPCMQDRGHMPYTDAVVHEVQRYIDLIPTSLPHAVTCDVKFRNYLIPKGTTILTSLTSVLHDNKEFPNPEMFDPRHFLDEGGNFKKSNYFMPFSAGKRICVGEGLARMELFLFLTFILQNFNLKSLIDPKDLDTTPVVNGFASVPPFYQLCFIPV
Sequence of Cytochrome P450 3A4 (P08684 whole entry): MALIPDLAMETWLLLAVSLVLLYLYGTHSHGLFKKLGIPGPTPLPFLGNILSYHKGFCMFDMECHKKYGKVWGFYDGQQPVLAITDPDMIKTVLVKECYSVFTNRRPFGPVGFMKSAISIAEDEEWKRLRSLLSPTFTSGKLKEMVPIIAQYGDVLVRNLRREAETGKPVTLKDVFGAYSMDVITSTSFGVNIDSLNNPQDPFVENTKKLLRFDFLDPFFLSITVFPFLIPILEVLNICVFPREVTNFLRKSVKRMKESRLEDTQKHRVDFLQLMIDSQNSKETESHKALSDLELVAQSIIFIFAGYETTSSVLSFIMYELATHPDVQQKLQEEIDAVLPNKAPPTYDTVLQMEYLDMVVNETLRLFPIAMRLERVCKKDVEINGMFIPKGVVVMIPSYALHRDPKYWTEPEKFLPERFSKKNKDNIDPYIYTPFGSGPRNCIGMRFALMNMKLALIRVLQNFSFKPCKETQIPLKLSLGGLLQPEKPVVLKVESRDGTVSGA

In the case of Cl.Cl.O=C(CN1CCOCC1)Nc1ccc(OC2CCN(C3CCC3)CC2)cc1, the Activity [1] is reported as “Non-Toxic”, the Papp B→A at 10 µM [2] is reported as 30.8 ×10⁻⁶ cm/s and the Activity [3] is reported as “Non-Toxic”. For the same compound, the Tmax [4] was 15 to 60 min, the Kp [5] was 0.93 and the Occ [6] was 50%. The fraction unbound at 1 µM [7] was 0.7, the IC50 [8] was > 45 µM and the AUC(0-t) at 24 h [9] was 626 ng·h/mL. The Activity [10] was “Non-Toxic”, the Vd [11] was 5 L/kg and the Activity [12] was “Non-Toxic”. For the same compound, the Activity [13] was “Non-Toxic”, the Activity [14] was “Active” and the remaining at 0.5 h [15] was < 5%. For the same compound, the inhibition [16] was “Active”, the pKa [17] was 8.5 and the remaining at 0.5 h [18] was 27%. For the same compound, the Activity [19] was “Non-Toxic”, the IC50 [20] was > 45 µM and the Activity [21] was “Active”. The Activity [22] was “Non-Toxic”, the Activity [23] was “Non-Toxic” and the remaining at 0.5 h [24] was 13%. For the same compound, the bioavailability [25] was 83%, the Activity [26] was “Non-Toxic” and the Activity [27] was “Non-Toxic”. For the same compound, the IC50 [28] was > 45 µM, the Activity [29] was “Non-Toxic” and the fraction unbound at 1 µM [30] was 0.37. It also gave a pKa [31] of 4.9.
